Measurements: ChEMBL document CHEMBL4715745, “Synthesis and biological evaluation of novel FK228 analogues as potential isoform selective HDAC inhibitors” (Eur J Med Chem, 2016)

tested on: NCI-H226; test: Growth inhibition of human NCI-H226 cells measured after 48 hrs by sulforhodamine B assay; assay type: functional
Summary of the method: (§1)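 Panel of 39 human cancer cell lines tested at the Japanese Foundation for Cancer Research. Five concentrations per compound, spanning 10⁻¹¹–10⁻⁷ M, 10⁻¹⁰–10⁻⁶ M or 10⁻⁸–10⁻⁴ M, were used to build dose-response curves. GI₅₀ is the concentration giving 50% growth inhibition relative to control.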

GI50 [µM]	SMILES
1.6	CC(C)C[C@@H]1NC(=O)[C@H]2CSSCC/C=C/[C@H](CC(=O)N[C@H](C(C)C)C(=O)N2)OC(=O)CNC1=O

tested on: SK-OV-3; test: Growth inhibition of human SK-OV-3 cells measured after 48 hrs by sulforhodamine B assay; assay type: functional; summary of the method: as §1

GI50 [µM]	SMILES
1.5	CC(C)C[C@@H]1NC(=O)[C@H]2CSSCC/C=C/[C@H](CC(=O)N[C@H](C(C)C)C(=O)N2)OC(=O)CNC1=O

tested on: NCI-H460; test: Growth inhibition of human NCI-H460 cells measured after 48 hrs by sulforhodamine B assay; assay type: functional; summary of the method: as §1

GI50 [µM]	SMILES
1.1	CC(C)C[C@@H]1NC(=O)[C@H]2CSSCC/C=C/[C@H](CC(=O)N[C@H](C(C)C)C(=O)N2)OC(=O)CNC1=O

tested on: A549; test: Growth inhibition of human A549 cells measured after 48 hrs by sulforhodamine B assay; assay type: functional; summary of the method: as §1

GI50 [µM]	SMILES
0.72	CC(C)C[C@@H]1NC(=O)[C@H]2CSSCC/C=C/[C@H](CC(=O)N[C@H](C(C)C)C(=O)N2)OC(=O)CNC1=O

molecular target: T1, Protein deacetylase HDAC6 (Mus musculus, UniProt Q9Z2V5); test: Inhibition of mouse HDAC6 expressed in 293T cells using Ac-KGLGK(Ac)-MCA as substrate incubated for 30 mins in presence of 0.1 mM DTT by fluorescence plate reader assay; parameters: species or system HEK293T
T1 sequence (Q9Z2V5 whole entry): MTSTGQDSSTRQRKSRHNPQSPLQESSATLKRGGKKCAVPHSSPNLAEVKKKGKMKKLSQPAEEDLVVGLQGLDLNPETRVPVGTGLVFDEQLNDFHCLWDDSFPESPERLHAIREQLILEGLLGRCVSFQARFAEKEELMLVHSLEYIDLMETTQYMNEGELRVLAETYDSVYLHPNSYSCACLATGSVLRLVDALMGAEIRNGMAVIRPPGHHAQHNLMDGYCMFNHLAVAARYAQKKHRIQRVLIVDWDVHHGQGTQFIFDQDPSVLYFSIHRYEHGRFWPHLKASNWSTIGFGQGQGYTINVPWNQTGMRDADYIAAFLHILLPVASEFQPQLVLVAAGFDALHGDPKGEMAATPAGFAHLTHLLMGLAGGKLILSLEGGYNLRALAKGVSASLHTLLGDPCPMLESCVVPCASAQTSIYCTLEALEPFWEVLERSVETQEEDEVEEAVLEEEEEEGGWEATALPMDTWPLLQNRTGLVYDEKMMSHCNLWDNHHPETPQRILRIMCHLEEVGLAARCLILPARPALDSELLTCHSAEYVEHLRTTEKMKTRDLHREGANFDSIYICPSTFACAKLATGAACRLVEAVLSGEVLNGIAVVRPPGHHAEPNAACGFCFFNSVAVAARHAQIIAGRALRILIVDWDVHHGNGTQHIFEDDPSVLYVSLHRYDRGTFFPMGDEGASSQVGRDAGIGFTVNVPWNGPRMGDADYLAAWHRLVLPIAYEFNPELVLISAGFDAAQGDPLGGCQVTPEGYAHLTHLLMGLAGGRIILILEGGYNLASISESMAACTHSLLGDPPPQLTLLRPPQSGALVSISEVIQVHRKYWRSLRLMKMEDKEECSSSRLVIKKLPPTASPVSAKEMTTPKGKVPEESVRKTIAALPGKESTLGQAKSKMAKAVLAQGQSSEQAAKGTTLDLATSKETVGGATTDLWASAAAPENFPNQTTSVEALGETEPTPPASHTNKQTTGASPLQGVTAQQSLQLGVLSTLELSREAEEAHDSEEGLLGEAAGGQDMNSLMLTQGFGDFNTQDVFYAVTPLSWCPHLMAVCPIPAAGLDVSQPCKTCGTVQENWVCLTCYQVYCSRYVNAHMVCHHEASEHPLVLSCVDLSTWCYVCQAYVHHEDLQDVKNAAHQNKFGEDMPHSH
Summary of the method: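 HDAC enzyme assay run in the presence of 0.1 mM dithiothreitol (DTT); IC₅₀ determined.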

IC50 [µM]	SMILES
2.26	CC(C)C[C@@H]1NC(=O)[C@H]2CSSCC/C=C/[C@H](CC(=O)N[C@H](C(C)C)C(=O)N2)OC(=O)CNC1=O

tested on: DMS-273; test: Growth inhibition of human DMS-273 cells measured after 48 hrs by sulforhodamine B assay; assay type: functional; summary of the method: as §1

SMILES	GI50 [µM]
CC(C)C[C@@H]1NC(=O)[C@H]2CSSCC/C=C/[C@H](CC(=O)N[C@H](C(C)C)C(=O)N2)OC(=O)CNC1=O	1.4

tested on: SNB-75; test: Growth inhibition of human SNB-75 cells measured after 48 hrs by sulforhodamine B assay; assay type: functional; summary of the method: as §1

SMILES	GI50 [µM]
CC(C)C[C@@H]1NC(=O)[C@H]2CSSCC/C=C/[C@H](CC(=O)N[C@H](C(C)C)C(=O)N2)OC(=O)CNC1=O	1

tested on: SF-295; test: Growth inhibition of human SF-295 cells measured after 48 hrs by sulforhodamine B assay; assay type: functional; summary of the method: as §1

SMILES	GI50 [µM]
CC(C)C[C@@H]1NC(=O)[C@H]2CSSCC/C=C/[C@H](CC(=O)N[C@H](C(C)C)C(=O)N2)OC(=O)CNC1=O	1.5

tested on: KM12; test: Growth inhibition of human KM12 cells measured after 48 hrs by sulforhodamine B assay; assay type: functional; summary of the method: as §1

SMILES	GI50 [µM]
CC(C)C[C@@H]1NC(=O)[C@H]2CSSCC/C=C/[C@H](CC(=O)N[C@H](C(C)C)C(=O)N2)OC(=O)CNC1=O	1.1

tested on: ACHN; test: Growth inhibition of human ACHN cells measured after 48 hrs by sulforhodamine B assay; assay type: functional; summary of the method: as §1

GI50 [µM]	SMILES
9.4	CC(C)C[C@@H]1NC(=O)[C@H]2CSSCC/C=C/[C@H](CC(=O)N[C@H](C(C)C)C(=O)N2)OC(=O)CNC1=O

molecular target: Histone deacetylase 1 (Homo sapiens, UniProt Q13547); test: Inhibition of human HDAC1 expressed in 293T cells using Ac-KGLGK(Ac)-MCA as substrate incubated for 30 mins in presence of 0.1 mM DTT by fluorescence plate reader assay; parameters: species or system HEK293T
Sequence (Q13547 whole entry): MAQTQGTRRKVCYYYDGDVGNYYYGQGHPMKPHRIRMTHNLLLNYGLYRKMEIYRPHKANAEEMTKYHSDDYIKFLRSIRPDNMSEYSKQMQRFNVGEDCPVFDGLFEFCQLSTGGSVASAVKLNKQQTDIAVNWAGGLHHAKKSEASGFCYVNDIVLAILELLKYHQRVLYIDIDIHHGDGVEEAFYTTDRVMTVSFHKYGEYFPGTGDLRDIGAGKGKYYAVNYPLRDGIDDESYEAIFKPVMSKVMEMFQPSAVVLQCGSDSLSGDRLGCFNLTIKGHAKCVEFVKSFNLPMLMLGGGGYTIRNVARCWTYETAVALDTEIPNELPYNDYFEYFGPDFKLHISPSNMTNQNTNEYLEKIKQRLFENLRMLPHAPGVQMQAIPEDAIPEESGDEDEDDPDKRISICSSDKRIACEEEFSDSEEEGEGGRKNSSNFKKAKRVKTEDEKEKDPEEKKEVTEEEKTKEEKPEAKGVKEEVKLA

IC50 [µM]	SMILES
0.0114	CC(C)C[C@@H]1NC(=O)[C@H]2CSSCC/C=C/[C@H](CC(=O)N[C@H](C(C)C)C(=O)N2)OC(=O)CNC1=O

tested on: not listed separately; test: Growth inhibition of human HBC4 cells measured after 48 hrs by sulforhodamine B assay; assay type: functional; summary of the method: as §1

SMILES	GI50 [µM]
CC(C)C[C@@H]1NC(=O)[C@H]2CSSCC/C=C/[C@H](CC(=O)N[C@H](C(C)C)C(=O)N2)OC(=O)CNC1=O	1.4

tested on: HCT-116; test: Growth inhibition of human HCT-116 cells measured after 48 hrs by sulforhodamine B assay; assay type: functional; summary of the method: as §1

GI50 [µM]	SMILES
0.34	CC(C)C[C@@H]1NC(=O)[C@H]2CSSCC/C=C/[C@H](CC(=O)N[C@H](C(C)C)C(=O)N2)OC(=O)CNC1=O

tested on: DMS-114; test: Growth inhibition of human DMS-114 cells measured after 48 hrs by sulforhodamine B assay; assay type: functional; summary of the method: as §1

SMILES	GI50 [µM]
CC(C)C[C@@H]1NC(=O)[C@H]2CSSCC/C=C/[C@H](CC(=O)N[C@H](C(C)C)C(=O)N2)OC(=O)CNC1=O	0.68

tested on: SF-268; test: Growth inhibition of human SF-268 cells measured after 48 hrs by sulforhodamine B assay; assay type: functional; summary of the method: as §1

SMILES	GI50 [µM]
CC(C)C[C@@H]1NC(=O)[C@H]2CSSCC/C=C/[C@H](CC(=O)N[C@H](C(C)C)C(=O)N2)OC(=O)CNC1=O	0.82

tested on: RXF 631; test: Growth inhibition of human RXF 631 cells measured after 48 hrs by sulforhodamine B assay; assay type: functional; summary of the method: as §1

SMILES	GI50 [µM]
CC(C)C[C@@H]1NC(=O)[C@H]2CSSCC/C=C/[C@H](CC(=O)N[C@H](C(C)C)C(=O)N2)OC(=O)CNC1=O	3.2

tested on: MKN-1; test: Growth inhibition of human MKN-1 cells measured after 48 hrs by sulforhodamine B assay; assay type: functional; summary of the method: as §1

GI50 [µM]	SMILES
1.1	CC(C)C[C@@H]1NC(=O)[C@H]2CSSCC/C=C/[C@H](CC(=O)N[C@H](C(C)C)C(=O)N2)OC(=O)CNC1=O

tested on: DU-145; test: Growth inhibition of human DU-145 cells measured after 48 hrs by sulforhodamine B assay; assay type: functional; summary of the method: as §1

GI50 [µM]	SMILES
0.83	CC(C)C[C@@H]1NC(=O)[C@H]2CSSCC/C=C/[C@H](CC(=O)N[C@H](C(C)C)C(=O)N2)OC(=O)CNC1=O

tested on: HCC 2998; test: Growth inhibition of human HCC 2998 cells measured after 48 hrs by sulforhodamine B assay; assay type: functional; summary of the method: as §1

GI50 [µM]	SMILES
1.3	CC(C)C[C@@H]1NC(=O)[C@H]2CSSCC/C=C/[C@H](CC(=O)N[C@H](C(C)C)C(=O)N2)OC(=O)CNC1=O

tested on: PC-3; test: Growth inhibition of human PC-3 cells measured after 48 hrs by sulforhodamine B assay; assay type: functional; summary of the method: as §1

GI50 [µM]	SMILES
1.4	CC(C)C[C@@H]1NC(=O)[C@H]2CSSCC/C=C/[C@H](CC(=O)N[C@H](C(C)C)C(=O)N2)OC(=O)CNC1=O

tested on: U-251; test: Growth inhibition of human U-251 cells measured after 48 hrs by sulforhodamine B assay; assay type: functional; summary of the method: as §1

GI50 [µM]	SMILES
0.33	CC(C)C[C@@H]1NC(=O)[C@H]2CSSCC/C=C/[C@H](CC(=O)N[C@H](C(C)C)C(=O)N2)OC(=O)CNC1=O
